Results from ChEMBL document CHEMBL4033608, “Benzophenone and Fimetarone Derivatives from the Coprophilous Fungus Delitschia confertaspora” (J Nat Prod, 2017).
Activity calls are given as the source filed them.

What was measured:
Cryptococcus neoformans = assay: Antimicrobial activity against Cryptococcus neoformans at 100 ug/disc by standard disc dassay; format: functional
MDA-MB-231 = assay: Cytotoxicity against human MDA-MB-231 cells assessed as reduction in cell viability up to 10 uM by Cell-Titer Glo assay; format: functional, cell-based
In short: (§1)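 Viability read by CellTiter-Glo: reagent added 1:1 to the well medium, plates kept in foil and shaken 2 min at room temperature, paused 2 min, then shaken 2 min more, and luminescence measured. Compounds were tested at concentrations up to 10 μM. Sphaeropsidin A served as positive control and a DMSO blank as negative control.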

Candida albicans = assay: Antimicrobial activity against Candida albicans at 100 ug/disc by standard disc dassay; format: functional
Bacillus subtilis = assay: Antimicrobial activity against Bacillus subtilis at 100 ug/disc by standard disc dassay; format: functional
D453 (Homo sapiens) = assay: Cytotoxicity against human D453 cells assessed as reduction in cell viability up to 10 uM by Cell-Titer Glo assay
GLI56 = assay: Cytotoxicity against human GLI56 cells assessed as reduction in cell viability up to 10 uM by Cell-Titer Glo assay; format: functional, cell-based; in short: as §1
Escherichia coli = assay: Antimicrobial activity against Escherichia coli at 100 ug/disc by standard disc dassay; format: functional
Staphylococcus aureus = assay: Antimicrobial activity against Staphylococcus aureus at 100 ug/disc by standard disc dassay; format: functional

Measured: Activity

COC(=O)c1cc(OC)cc(O)c1C(=O)c1cc(C(C)=O)c(O)c(C(=O)c2c(O)cc(OC)cc2C(=O)OC)c1
inactive: all assays above

COC(=O)c1cc(OC)cc(O)c1C(=O)c1cc(C(C)=O)c2oc3cc(OC)cc(C(=O)OC)c3c(=O)c2c1
inactive: all assays above

COC(=O)c1cc(OC)cc(O)c1C1=C2CC3(COc4cc(OC)cc(C(=O)OC)c4C3=O)C(=O)C(C(C)=O)=C2C=C(C)O1 (centres undefined)
inactive: all assays above
